# Rows were chosen to be rich in hits. Some 2.6% of all compounds tested hit in one or more screens of this group.
# AHR activator: AHR activators, primary screen, cell-based, luminescence, luciferase reporter, human | AHR-responsive luciferase reporter cells | activation, % at 5 µM | 320,000 tested, 2.5% active; in the data active means activation above about 47%;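 further: 0% = vehicle wells and 100% = reference agonist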
# proCasp7 act: procaspase-7 activators, primary screen, counter-screen for procaspase-3 activator project, biochemical, absorbance, HTS, human | AID 463210, 2010 | recombinant procaspase-7, Ac-DEVD-pNA absorbance 405 nm; D23A/D198A/D206A triple mutant, cannot self-cleave; scale: DMSO 0, 5 µM enzyme 100 | activation, % at 8.5 µM | 330,000 tested, 0.093% active | Caspase-7 (Homo sapiens), P55210;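 active means percent activation above the screen-wide mean plus 3 SD, cut at about 25% in these data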
#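 signal = Epi-absorbance of released pNA at 405 nm, two timepoints | assay system = Uncleavable procaspase-7 mutant enzyme | reagent = Ac-DEVD-pNA substrate, 400 µM as added | times = 1 h enzyme–compound preincubation and 2 h substrate reaction, both 25 °C | benchmarks = low DMSO alone, high DMSO plus 5 µM PC-7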
# PolyA inhibitor: polyadenylation inhibitors in yeast reporter cells, primary screen, luminescence, S. cerevisiae | S. cerevisiae SKY197-pL101 polyadenylation reporter, beta-gal luminescence; efflux-impaired pdr1/pdr3 knockout yeast; score 100 = 6 SD above DMSO | activity score, % at 12 µM | 300,000 tested, 0.02% active | AID 1875, 2009;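 active means lowest replicate activity score at least 50, where 100 means six control SD above control mean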;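 further: yeast exposed to compound for 9 h at 30 °C; higher score means more reporter readthrough which indicates perturbed polyadenylation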
# proCasp3 act: activators of human procaspase-3 D3A mutant, primary screen, biochemical, absorbance, PC-3 D3A mutant, single concentration; activation, % at 8.5 µM; AID 463141, 2010; recombinant procaspase-3 D3A, Ac-DEVD-pNA absorbance 405 nm; 330,000 tested, 0.11% active;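 active means activation above the mean of all tested compounds plus 3 SD, cut at about 21% in these data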;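 further: 0% = DMSO alone and 100% = DMSO wells spiked with extra 5 µM PC-3 D3A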
#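 material = Procaspase-3 D3A mutant | probe or stimulus = Ac-DEVD-pNA | compound = single dose, 8.5 µM nominal compound, 0.8% DMSO | timing = 1 h preincubation, 2 h reaction | measured by = 405 nm absorbance of p-nitroaniline, reads at 0 and 120 min | benchmarks = DMSO-only low control, 5 µM PC-3 D3A high control | repeats = singlicate, each compound tested once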
# Active calls of the source: *; x = no result shown.
SMILES,AHR activator,proCasp7 act,PolyA inhibitor,proCasp3 act
O=C(CSc1nc2ncc(Br)cc2[nH]1)Nc1ccc2c(c1)OCO2,50*,10,0,-1
CSCC[C@H](NC(=O)[C@H](Cc1ccccc1)n1c(=O)[nH]c2ccccc2c1=O)C(=O)NCC1CCC(C(=O)O)CC1 (stereo not given in full),1,9,11,4
Cc1cc(C)c2nc(C(F)(F)F)c(C#N)c(N)c2c1,12,-13,-20,-2
NC(=O)c1nsc(C(=O)N(c2ccc(F)cc2)C(C(=O)NCC2CCCO2)c2c[nH]c3ccccc23)c1N (stereo not given),74*,4,-16,4
C=CCOc1c(Br)cc(CNc2ccc(NC(=O)CCC)cc2)cc1OCC,3,-4,22,-7
O=c1c2[nH]c3ccc(F)cc3c2nc2n1CCCS2,71*,13,-11,1
O=[N+]([O-])c1ccc2nc(SCc3cn4cccnc4n3)[nH]c2c1,51*,-7,7,-4
O=C(CCN1C(=O)c2ccccc2S1(=O)=O)Nc1ccc(C(=O)O)cc1,-2,-3,22,10
Cc1ccc2ncnc(Nc3ccc(C)c(C)c3)c2c1,50*,-4,-9,3
COC(=O)c1c(-c2ccc(C)cc2)csc1NC(=O)c1c(-c2ccccc2)noc1C,2,5,-2,-4
c1cncc(-c2nc3c(ccc4ccccc43)[nH]2)c1,127*,-5,-9,6
O=C1/C(=C/c2cccnc2)CCc2c1[nH]c1ccccc21,73*,5,-23,7
CC1CCCC/C1=N\NC(=S)Nc1ccccc1 (stereo not given),60*,-6,-2,-8
CC(C)(C)NC(=O)C[C@H]1C[C@H](C(=O)N2CCCCC2)[C@@]2(C)c3[nH]c4ccc(Cl)cc4c3CCN2C1=O,x,-3,x,-1
Brc1ccc(C2=CC(c3ccco3)n3nnnc3N2)cc1 (stereo not given),52*,5,13,-3
CN1c2ccsc2/C(=N/Nc2ccccc2)CS1(=O)=O,74*,-5,-28,-17
Fc1ccc(NC(=S)Nc2cccc3ccccc23)cc1,50*,-5,12,-5
Cc1ccc(C(=O)Nc2cc(Cl)ccc2Oc2ccccc2)cc1[N+](=O)[O-],67*,6,8,12
CCC(C)N(C(=O)CSc1nc(C)nc2ccccc12)C1CCS(=O)(=O)C1 (stereo not given),12,9,x,3
Cc1c(Cl)cccc1NC(=O)Nc1c(C)n(C)n(-c2ccccc2)c1=O,7,-10,-9,-3
CC1=C(C(N)=O)C(c2cccs2)n2nc(-c3cccc(C)c3)nc2N1 (stereo not given),7,-1,-14,0
COc1ccc(-c2cc(-c3ccccc3)nc(N3CCCC3)n2)cc1OC,9,27*,10,10
CCOc1ccc2[nH]c3c(N4CCC5(CC4)OCCO5)ncnc3c2c1,71*,-2,-2,6
CCOC(=O)c1[nH]c(C)c(C(=O)NCCC2=CCCCC2)c1C,13,1,0,-1
COc1ccc(Cl)cc1NC(=O)c1noc(C)c1[N+](=O)[O-],55*,2,-2,6
SMILES,AHR activator,proCasp7 act,PolyA inhibitor,proCasp3 act
CC(C)N(C(=O)[C@H]1C[C@H](CC(=O)NCCN2CCOCC2)C(=O)N2CCc3c([nH]c4cc(CCC(=O)N(C)C)ccc34)[C@]12C)C(C)C,x,-204,x,-3
Oc1nc(Nc2cccc(Cl)c2)sc1/C=C1\C=Nc2ccccc21,117*,-13,3,-8
O=C(Nc1ccc2c(c1)OCO2)c1nn(-c2ccccc2)c(=O)c2ccccc12,26,2,-19,6
Cc1ccc(S(=O)(=O)N2CCOCC2)cc1C(=O)NCCc1ccc(Cl)cc1,0,-1,x,4
c1ccc(CSc2ccc(-c3ccc4c(c3)OCO4)nn2)cc1,74*,4,-18,5
O=C(Nc1ccccc1C(=O)Nc1ccccc1)c1ccco1,76*,0,2,-6
Nc1c2c(nc3ccc(Br)cc13)N(C1CCCCC1)CC2,52*,8,-8,3
CC(=O)c1cccc(N=Nc2c(C)[nH]c3ccccc23)c1,64*,-6,-25,-4
Nc1nc(-c2ccccc2)nn1S(=O)(=O)c1ccccc1,2,5,7,0
COc1cc(/C(C#N)=C/c2ccccc2)c([N+](=O)[O-])cc1OC,47*,-16,0,-10
Cc1nn(Cc2ccccc2Cl)c2sc(C(=O)NC(C)(C)C)cc12,15,-2,13,2
Cc1sc2nc(-c3cccnc3)[nH]c(=O)c2c1-c1ccccc1,63*,-8,4,-11
